# According to ChEMBL document CHEMBL3351496, “Inhibition of the ANT(2")-Ia resistance enzyme and rescue of aminoglycoside antibiotic activity by synthetic α-hydroxytropolones” (Bioorg Med Chem Lett, 2014):
# Active and inactive are the calls of the source. The calls are words filed in the database; no cut-off is given here.
# Tests used:
# [1] = Inhibition of Escherichia coli BL21 (lambda DE3) 2''-O-adenylyltransferase 1a by EnzChek pyrophosphate assay
# Summary of the method: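 ANT(2″)-Ia overexpressed in E. coli BL21 (λDE3) and purified. Adenylation of kanamycin B followed by detecting the pyrophosphate by-product in 96-well format. ATP at 25 μM. Duplicate serial dilutions of inhibitor; IC50 taken from the dose curves.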
# [2] = Binding affinity to Escherichia coli BL21 (lambda DE3) 2''-O-adenylyltransferase 1a by ATP-competitive inhibition assay
# Summary of the method: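 Purified ANT(2″)-Ia expressed in E. coli BL21 (λDE3). Pyrophosphate from kanamycin B adenylation detected by coupled pyrophosphate assay. Ki derived from dose curves with carefully maintained ATP and kanamycin B concentrations. Run only on compounds with IC50 < 200 μM.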
# [3] = test system: Escherichia coli; assay: Antibacterial activity against Escherichia coli BW25113 expressing 2''-O-adenylyltransferase 1a with aadB gene into pGDP4 vector by checkerboard analysis in presence of gentamycin; format: functional
# Summary of the method: (§1)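 Hyper-permeable E. coli BW25113 made gentamicin-resistant by cloning aadB (ANT(2″)-Ia) into pGDP4. Cells were exposed to serial dilutions of gentamicin crossed with serial dilutions of α-hydroxytropolone in checkerboard format. Growth was scored to give the gentamicin MIC at each inhibitor level and the FICI. Cell survival, as fraction of cells remaining, was scored at the inhibitor-alone concentrations.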
# [4] = test system: Escherichia coli; assay: Antibacterial activity against wild type Escherichia coli BW25113; format: functional, organism-based
# Summary of the method: (§2)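 Gentamicin alone was serially diluted to find its MIC (μg/mL). This was done against E. coli BW25113 carrying aadB in pGDP4 and against wild-type BW25113 without the plasmid.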
# [5] = test system: Escherichia coli; assay: Antibacterial activity against Escherichia coli BW25113 expressing 2''-O-adenylyltransferase with aadB gene into pGDP4 vector; format: functional, organism-based; summary of the method: as §2
# [6] = test system: Escherichia coli; assay: Inhibition of Escherichia coli W677/JR76.2 2''-O-adenylyltransferase 1a using [14C]ATP at 55 uM by liquid scintillation counting analysis
# [7] = test system: Escherichia coli; assay: Inhibition of Escherichia coli W677/JR76.2 2''-O-adenylyltransferase 1a using [14C]ATP at 550 uM by liquid scintillation counting analysis
# [8] = test system: Escherichia coli; assay: Inhibition of Escherichia coli W677/JR76.2 2''-O-adenylyltransferase 1a using [14C]ATP at 5.5 uM by liquid scintillation counting analysis
# [9] = test system: Escherichia coli; assay: Antibacterial activity against Escherichia coli BW25113 expressing 2''-O-adenylyltransferase 1a with aadB gene into pGDP4 vector assessed as gentamycin MIC at 12 uM by checkerboard analysis; format: functional; summary of the method: as §1
# [10] = test system: Escherichia coli; assay: Inhibition of Escherichia coli W677/JR76.2 2''-O-adenylyltransferase 1a using [14C]ATP at 730 uM by liquid scintillation counting analysis
# [11] = test system: Escherichia coli; assay: Antibacterial activity against Escherichia coli BW25113 expressing 2''-O-adenylyltransferase 1a with aadB gene into pGDP4 vector assessed as cell death at 50 uM; format: functional, organism-based; summary of the method: as §1
# [12] = test system: Escherichia coli; assay: Inhibition of Escherichia coli W677/JR76.2 2''-O-adenylyltransferase 1a using [14C]ATP at 73 uM by liquid scintillation counting analysis
# [13] = test system: Escherichia coli; assay: Inhibition of Escherichia coli W677/JR76.2 2''-O-adenylyltransferase 1a using [14C]ATP at 7.3 uM by liquid scintillation counting analysis
# [14] = test system: Escherichia coli; assay: Antibacterial activity against Escherichia coli BW25113 expressing 2''-O-adenylyltransferase 1d with aadB gene into pGDP4 vector by checkerboard analysis in presence of gentamycin; format: functional
# [15] = test system: Escherichia coli; assay: Antibacterial activity against Escherichia coli BW25113 expressing 2''-O-adenylyltransferase 1a with aadB gene into pGDP4 vector assessed as cell remain at 50 uM; format: functional; summary of the method: as §1
Molecule,IC50 [1] [µM],Ki [2] [µM],fractional inhibitory concentration index (FICI) [3],other results
Cc1cc(O)c(=O)c(O)cc1-c1ccccc1,117,25,2,–
COCc1cc(O)c(=O)c(O)c(C(=O)OC)c1C(=O)OC,> 200,–,–,–
Cc1cc(O)c(=O)c(O)cc1-c1ccc2ccccc2c1,> 200,–,–,–
GENTAMICIN,–,–,–,MIC [4]: 0.25 µg/mL; MIC [5]: 64 µg/mL
COC(=O)c1c(CCl)cc(O)c(=O)c(O)c1C(=O)OC,> 200,–,–,–
Cc1cc(O)c(=O)c(O)cc1-c1ccc([N+](=O)[O-])cc1,20,21.4,0.5,–
O=c1c(O)ccccc1O,–,–,–,inhibition [6]: 78%; inhibition [7]: 100%; inhibition [8]: 8%
Cc1cc(O)c(=O)c(O)cc1-c1ccc(Cl)cc1,9.9,6.9,2,–
Cc1cc(O)c(=O)c(O)cc1C(=O)C1CCCCC1,> 200,–,–,–
CC(C)c1ccc(O)c(=O)c(O)c1 [BETA-THUJAPLICINOL],6.6,6.4,0.375,MIC [9]: 8 µg/mL; inhibition [10]: 100%; Activity [11]: Active; inhibition [12]: 76%; inhibition [13]: 31%; fractional inhibitory concentration index (FICI) [14]: 3
Cc1cc(O)c(=O)c(O)cc1C(=O)C(C)C,73,19,0.375,–
COc1cc(C)c(-c2ccc([N+](=O)[O-])cc2)cc(O)c1=O,> 200,–,–,–
Cc1cc(O)c(=O)c(O)cc1-c1ccc(Br)cc1,8,5.7,1,–
CC(=O)c1cc(O)c(=O)c(O)cc1C,50,29,0.187,MIC [9]: 32 µg/mL; Activity [15]: 80%
COC(=O)c1c(C)cc(O)c(=O)c(O)c1C(=O)OC,> 200,–,–,–
Cc1cc(O)c(=O)c(O)cc1-c1ccc(-c2ccccc2)cc1,> 200,–,–,–
Cc1cc(O)c(=O)c(O)cc1-c1cccc2ccccc12,> 200,–,–,–
COc1cc(C)c(C(C)=O)cc(O)c1=O,> 200,–,–,–
CCOC(=O)c1cc(O)c(=O)c(O)cc1C,> 200,–,–,–
Cc1cc(O)c(=O)c(O)cc1C(=O)CC1CCCCC1,> 200,–,–,–
Cc1cc(O)c(=O)c(O)cc1C(=O)c1ccccc1,> 200,–,–,–
Cc1cc(O)c(=O)c(O)cc1-c1ccc(C(F)(F)F)cc1,> 200,–,–,–
